In the library only some 11% were active in any assay of this set; here they are far more common.
WT yeast gro inh = growth inhibition of WT strain, primary screen, mitochondrial fusion inhibitor project, WT and mutant strains, chemical genetic; mitochondrial fusion phenotypic screen; inhibition, % at 10 µM; 190,000 compounds, 2.1% hits; AID 1362, 2008; in the data active means inhibition above about 58%; tested in S. cerevisiae
Lmaj promast = Leishmania major promastigote growth inhibition, primary screen; Leishmania major promastigotes, resazurin fluorescence viability; inhibition, % at 10 µM; 200,000 compounds, 9% hits;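 further: promastigotes grown with compound for 44 hours at 28 °C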
Diaphorase act = compounds boosting diaphorase resazurin reduction – biochemical, uHTS, resorufin fluorescence, counter-screen for diaphorase-coupled primary assays, primary screen. 190,000 compounds, 0.005% hits. Diaphorase/resazurin coupled assay, 16 min; hits give high values; 1 = vehicle wells, 0 = NADH-free wells. activation factor at 20 µM. AID 1229, 2008;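 active means diaphorase activity raised at least twofold by the compound at 20 µM; inactive means activation factor below 2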
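Assay system: bacterial diaphorase enzyme (C. kluyveri) / Input: enzyme 0.07 U/mL final / Medium: 50 mM HEPES pH 7.4 with 4.542 mM MgCl2, 0.005% Tween 20 / Doses: single compound dose of 20 µM, 1% DMSO final / Incubation: 16 min enzyme reaction, ambient temperature / Signal: fluorescence, excitation 544 nm and emission 590 nm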
Diaphorase inh = diaphorase inhibitors and chemical oxidizers, primary screen, counter-screen for diaphorase-coupled primary assays, biochemical, uHTS, resorufin fluorescence; 190,000 compounds, 0.69% hits; inhibition, % at 20 µM; diaphorase resazurin-to-resorufin fluorescence, NADH, 16 min; bacterial (C. kluyveri) enzyme, not human;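 active means primary screen inhibition at 20 µM above a set limit, cut at about 50% in these data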;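 further: plate controls were DMSO with full reaction for no effect and wells lacking NADH for full effect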
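Test system: diaphorase enzyme from Clostridium kluyveri; amount: diaphorase at 0.14 U/mL in enzyme working solution; detection: fluorescence of resorufin formed from resazurin, Ex 544/Em 590 nm; times: reaction incubation of 16 min at room temperature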
G6PDH CS = L. mesenteroides G6PDH inhibitors, counter-screen for G6PDH-coupled screening assays, biochemical, Leuconostoc mesenteroides enzyme. glucose-6-phosphate dehydrogenase [Leuconostoc mesenteroides]. Purified L. mesenteroides G6PDH, diaphorase/resazurin coupled fluorescence, 45 min. inhibition, % at 5 µM. 200,000 compounds, 0.12% hits
Starred values were filed as active, the others as inactive; . = no result given. Unless noted, no stated cut-off is given here; in the data, active means inhibition above about 50%; inactive means the rest.

SMILES	WT yeast gro inh	Lmaj promast	Diaphorase act	Diaphorase inh	G6PDH CS
Cn1c(NC(=O)COc2ccccc2)cc(=O)n(C)c1=O	-4	-1	0.9	5	5
CCC1Oc2ccc(C)cc2N(CC(=O)N(Cc2cccnc2)Cc2cccc(F)c2)C1=O (centres undefined)	-11	93*	0.8	20	10
c1ccc(CC2CCN(C(c3cccs3)c3nnnn3C3CCCC3)CC2)cc1 (centres undefined)	31	64*	0.9	9	9
Cc1nc2cc(N3CCN(C)CC3)c(NC(=O)Cc3ccccc3)cc2c(=O)n1Cc1ccccc1	-4	89*	1	0	8
CC1CCN(C(=S)Nc2ccc(SC(F)F)cc2)CC1	16	72*	0.9	12	3
CCn1c(NC(=O)C(C)C)c2ccccc2nc1=O	7	3	0.9	6	3
CSc1ccc(/C=C/c2ccc3cccc(O)c3n2)cc1	3	89*	0.8	15	5
CCCCC(=O)NC(=S)Nc1c(C)cc(Br)cc1C	18	-4	0.8	16	-2
CSc1nnc(-c2sccc2OCc2ccc(C)cc2)n1C	15	6	0.9	8	-3
COc1cccc(NC(=O)Cn2c(=O)c3c(ncn3Cc3ccccc3)n(Cc3ccccc3)c2=O)c1	.	69*	1	4	15
O=C(OCC1OC2OC3(CCCCC3)OC2C2OC3(CCCCC3)OC12)c1ccccc1 (centres undefined)	74*	-1	0.9	12	8
CCOc1ccc(/C=N/NC(=O)CSc2n[nH]c(=O)[nH]c2=O)cc1OC	-14	-6	1	4	-3
COc1cccc2cc(S(=O)(=O)c3ccccc3)c(=Nc3ccc4c(c3)OCCO4)oc12	0	92*	0.9	10	-3
CCCCNC(=O)Cn1cnc2sc(C)c(S(=O)(=O)N3CCN(c4ncccn4)CC3)c2c1=O	-4	9	0.9	12	4
O=C1C2C3CCC(C3)C2C(=O)N1Cc1ccccc1 (centres undefined)	-31	57*	0.9	10	9
COc1ccc(-n2c(C)cc(C(=O)CN3C(=O)c4ccccc4C3=O)c2C)cc1	-13	-7	0.9	7	-2
COC(=O)C1CCN(C(=O)c2cc(OC)c(OC)c(OC)c2)CC1	78*	-6	0.9	14	3
COc1ccccc1NC(=O)CC1C(=O)Nc2ccccc2N1C(=O)c1ccccc1 (centres undefined)	8	4	0.9	10	0
CCCCNC(=O)C1CCN(S(=O)(=O)c2cnc[nH]2)CC1	71*	-5	1	5	1
CC(C)C1OC(c2cccc(NC(=O)c3cccs3)c2)OCC1(C)C (centres undefined)	69*	12	0.8	16	-1
CNC(=S)N1N=C(c2ccc(C)cc2)CC1c1ccc(Cl)cc1 (centres undefined)	-6	100*	0.9	12	-3
C/C(=N\NS(=O)(=O)c1ccc(Cl)cc1)c1ccc(O)cc1	-19	-5	0.9	10	15
C=CCOC(=O)c1cn(CC)c2nc(C)ccc2c1=O	-8	4	0.9	11	3
CC(C)N1C(=O)C(Cc2nc3ccccc3c(=O)n2-c2ccccc2)c2ccccc21 (centres undefined)	-16	21	1	5	1
COc1ccc(Cl)cc1N1C(=O)/C(=C\c2sccc2C)N=C1SCC(=O)NC1CC1	14	23	0.8	23	6
Clc1ccc(/C=N/N2CCN(Cc3ccccc3Cl)CC2)cc1	66*	-1	0.9	8	6
CN1C/C(=C/c2cccnc2)C(=O)/C(=C/c2cccnc2)C1	-1	100*	0.9	13	6
Cc1ccccc1Cn1nc(C)c(NC(=O)c2cc3nc(-c4ccco4)cc(C(F)(F)F)n3n2)c1C	11	33	0.8	15	2
CCOC(=O)c1c(-c2ccc(OC)cc2)csc1/N=C/C1=C(O)CCCC1=O	60*	3	0.7	27	12
